Values after ≈ are worked out from the molar mass of the structure shown. Active and inactive are the calls of the source. No cut-off for these calls is given here.
Columns and labels:
Candida tropicalis [1] = assay: Fungicidal activity against Candida tropicalis cgmcc 2.1975 after 96 hrs; format: functional; details: cgmcc 2.1975, 96 h, read-out: MFC99.9
How it was run: (§1)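 Wells from the 48 h, 28 °C RPMI 1640/MOPS microdilution plates were plated on YM agar and incubated a further 48 h at 28 °C. MFC is the lowest concentration killing at least 99.9% of cells. Run in triplicate with three biological replicates.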

Candida albicans [2] = assay: Antifungal activity against Candida albicans cgmcc 2.2086 in presence of 12.5% human heat-inactivated serum by broth dilution method; format: functional
Candida albicans [3] = assay: Antifungal activity against Candida albicans SP3903 after 48 hrs by broth microdilution method; format: functional; details: SP3903, 48 h
How it was run: (§2)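 Modified CLSI M27-A2 broth microdilution. Yeast at (0.5−1) × 10^3 CFU/mL in MOPS-buffered RPMI 1640 was mixed 1:1 with peptide serially diluted in 0.2% BSA and incubated 48 h at 28 °C. Absorbance was read at 492 nm; MIC is the lowest concentration inhibiting 95% of growth. Triplicate, three biological replicates.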

Candida albicans [4] = assay: Antifungal activity against Candida albicans cgmcc 2.2086 in presence of NH4Cl by broth dilution method; format: functional
Candida albicans [5] = assay: Fungicidal activity against Candida albicans 58288 after 96 hrs; format: functional; details: Candida albicans, 58288, 96 h; read-out: MFC99.9
How it was run: (§3)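 After the 48 h, 28 °C broth microdilution in MOPS-buffered RPMI 1640 (inoculum (0.5−1) × 10^3 CFU/mL), 50 μL from each well was plated on YM agar for a further 48 h at 28 °C. MFC is the lowest concentration killing at least 99.9% of cells. Triplicate, three biological replicates.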

Candida albicans [6] = assay: Fungicidal activity against Candida albicans SP3902 after 96 hrs; format: functional; details: SP3902, 96 h, read-out: MFC99.9; how it was run: as §3
Candida albicans [7] = assay: Antifungal activity against Candida albicans SP3902 after 48 hrs by broth microdilution method; format: functional; details: SP3902, 48 h; how it was run: as §2
Candida albicans [8] = assay: Antifungal activity against Candida albicans cgmcc 2.2086 in presence of NaCl by broth dilution method; format: functional
Candida albicans [9] = assay: Disruption of cytoplasmic membrane electrical potential in Candida albicans cgmcc 2.2086 at MFC after 800 secs by DiSC3-5 dye-based fluorescence spectrophotometric method; format: functional, organism-based
How it was run: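 Cells were loaded with the membrane potential-sensitive dye DiSC3-5, and its release on peptide treatment (various concentrations, including 1× MBC/MFC) was monitored as increasing fluorescence over 800 s.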

Candida albicans [10] = assay: Antifungal activity against Candida albicans cgmcc 2.2086 in presence of ZnCl2 by broth dilution method; format: functional
Lipid bilayer [11] = assay: Binding affinity to phosphatidylcholine/cholesterol large unilamellar vesicle assessed as induction of calcein leakage at 2 to 32 uM after 15 mins by spectrofluorophotometric method; details: 0.25 h
How it was run: (§4)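 Large unilamellar vesicles were made from PG/CL/PE (2:1:7), PC/PE/PI/ergosterol (5:4:1:2) or PC/cholesterol (10:1), loaded with 70 mM calcein in Tris/NaCl/EDTA buffer at pH 7.4, frozen and thawed 20 times, and extruded through 100 nm filters. Free dye was removed by gel filtration, and peptide-induced calcein release was measured.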

Candida albicans [12] = assay: Antifungal activity against Candida albicans SP3876 after 48 hrs by broth microdilution method; format: functional; details: SP3876, 48 h; how it was run: as §2
Pichia kudriavzevii [13] = assay: Fungicidal activity against Candida krusei cgmcc 2.1857 after 96 hrs; format: functional; details: cgmcc 2.1857, 96 h, read-out: MFC99.9; how it was run: as §1
Candida albicans [14] = assay: Antifungal activity against Candida albicans 14936 after 48 hrs by broth microdilution method; format: functional; details: Candida albicans, 14936, 48 h; how it was run: as §2
Candida albicans [15] = assay: Antifungal activity against fluconazole-resistant Candida albicans 17546 after 48 hrs by broth microdilution method; format: functional; details: Candida albicans, 17546, 48 h; how it was run: as §2
Candida albicans [16] = assay: Antifungal activity against Candida albicans cgmcc 2.2086 in presence of FeCl3 by broth dilution method; format: functional
Lipid bilayer [17] = assay: Binding affinity to phosphatidylcholine/phosphatidylethanolamine/phosphatidylinositol/ergosterol large unilamellar vesicle assessed as induction of calcein leakage at 2 to 32 uM after 15 mins by spectrofluorophotometric method; how it was run: as §4
Candida parapsilosis [18] = assay: Fungicidal activity against Candida parapsilosis cgmcc 2.3989 after 96 hrs; format: functional; details: Lodderomyces parapsilosis, cgmcc 2.3989, 96 h; read-out: MFC99.9; how it was run: as §1
Pichia kudriavzevii [19] = assay: Antifungal activity against Candida krusei cgmcc 2.1857 after 48 hrs by broth microdilution method; format: functional; details: cgmcc 2.1857, 48 h
How it was run: (§5)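 Modified CLSI M27-A2 broth microdilution. Yeast were suspended in MOPS-buffered RPMI 1640 at a final (0.5−1) × 10^3 CFU/mL and mixed 1:1 with peptide serially diluted in 0.2% BSA. Plates were incubated 48 h at 28 °C and read at A492. MIC is the lowest concentration giving 95% inhibition. Run in triplicate with three biological replicates.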

Candida albicans [20] = assay: Antifungal activity against Candida albicans 58288 after 48 hrs by broth microdilution method; format: functional; details: Candida albicans, 58288, 48 h; how it was run: as §2
Candida albicans [21] = assay: Antifungal activity against Candida albicans cgmcc 2.2086 after 48 hrs by broth microdilution method; format: functional; details: cgmcc 2.2086, 48 h; how it was run: as §2
Candida albicans [22] = assay: Fungicidal activity against fluconazole-resistant Candida albicans 56452 after 96 hrs; format: functional; details: Candida albicans, 56452, 96 h; read-out: MFC99.9; how it was run: as §3
Candida albicans [23] = assay: Antifungal activity against Candida albicans SP3931 after 48 hrs by broth microdilution method; format: functional; details: SP3931, 48 h; how it was run: as §2
Candida albicans [24] = assay: Antifungal activity against Candida albicans isolated from alveolar fluid after 48 hrs by broth microdilution method; format: functional; how it was run: as §2
Candida albicans [25] = assay: Antifungal activity against Candida albicans cgmcc 2.2086 in presence of 25% human heat-inactivated serum by broth dilution method; format: functional
Candida albicans [26] = assay: Antifungal activity against fluconazole-resistant Candida albicans 56452 after 48 hrs by broth microdilution method; format: functional; details: Candida albicans, 56452, 48 h; how it was run: as §2
Candida albicans [27] = assay: Antifungal activity against fluconazole-resistant Candida albicans 56214 after 48 hrs by broth microdilution method; format: functional; details: Candida albicans, 56214, 48 h; how it was run: as §2
Candida albicans [28] = assay: Fungicidal activity against fluconazole-resistant Candida albicans 56214 after 96 hrs; format: functional; details: Candida albicans, 56214, 96 h; read-out: MFC99.9; how it was run: as §3
Candida albicans [29] = assay: Fungicidal activity against Candida albicans isolated from alveolar fluid after 96 hrs; format: functional; details: read-out: MFC99.9; how it was run: as §3
Candida albicans [30] = assay: Fungicidal activity against fluconazole-resistant Candida albicans 17546 after 96 hrs; format: functional; details: Candida albicans, 17546, 96 h; read-out: MFC99.9; how it was run: as §3
Candida albicans [31] = assay: Fungicidal activity against Candida albicans SP3876 after 96 hrs; format: functional; details: SP3876, 96 h, read-out: MFC99.9; how it was run: as §3
Candida albicans [32] = assay: Antifungal activity against Candida albicans cgmcc 2.2086 in presence of CaCl2 by broth dilution method; format: functional
Candida albicans [33] = assay: Fungicidal activity against Candida albicans cgmcc 2.2086 after 96 hrs; format: functional; details: cgmcc 2.2086, 96 h, read-out: MFC99.9; how it was run: as §3
Candida albicans [34] = assay: Fungicidal activity against Candida albicans SP3931 after 96 hrs; format: functional; details: SP3931, 96 h, read-out: MFC99.9; how it was run: as §3
Candida albicans [35] = assay: Antifungal activity against Candida albicans cgmcc 2.2086 in presence of KCl by broth dilution method; format: functional
Candida parapsilosis [36] = assay: Antifungal activity against Candida parapsilosis cgmcc 2.3989 after 48 hrs by broth microdilution method; format: functional; details: Lodderomyces parapsilosis, cgmcc 2.3989, 48 h; how it was run: as §5
Candida albicans [37] = assay: Antifungal activity against Candida albicans cgmcc 2.2086 in presence of MgCl2 by broth dilution method; format: functional
Candida albicans [38] = assay: Antifungal activity against Candida albicans cgmcc 2.2086 in presence of 50% human heat-inactivated serum by broth dilution method; format: functional
Candida albicans [39] = assay: Fungicidal activity against Candida albicans 14936 after 96 hrs; format: functional; details: Candida albicans, 14936, 96 h; read-out: MFC99.9; how it was run: as §3
Candida tropicalis [40] = assay: Antifungal activity against Candida tropicalis cgmcc 2.1975 after 48 hrs by broth microdilution method; format: functional; details: cgmcc 2.1975, 48 h; how it was run: as §5
Candida albicans [41] = assay: Fungicidal activity against Candida albicans SP3903 after 96 hrs; format: functional; details: SP3903, 96 h, read-out: MFC99.9; how it was run: as §3

SMILES: OC(Cn1cncn1)(Cn1cncn1)c1ccc(F)cc1F [FLUCONAZOLE]
- MFC (Candida tropicalis [1]): 32 µM (≈ 9.8 µg/mL)
- MIC (Candida albicans [2]): 1 µM
- MIC95 (Candida albicans [3]): 16 µM (≈ 4.9 µg/mL)
- MIC (Candida albicans [4]): 1 µM
- MFC (Candida albicans [5]): > 64 µM
- MFC (Candida albicans [6]): > 64 µM
- MIC95 (Candida albicans [7]): 16 µM (≈ 4.9 µg/mL)
- MIC (Candida albicans [8]): 1 µM
- Activity (Candida albicans [9]): inactive
- MIC (Candida albicans [10]): 1 µM
- Activity (Lipid bilayer [11]): Not Active
- MIC95 (Candida albicans [12]): > 64 µM
- MFC (Pichia kudriavzevii [13]): 64 µM (≈ 19.6 µg/mL)
- MIC95 (Candida albicans [14]): 32 µM (≈ 9.8 µg/mL)
- MIC95 (Candida albicans [15]): > 64 µM
- MIC (Candida albicans [16]): 1 µM
- Activity (Lipid bilayer [17]): inactive
- MFC (Candida parapsilosis [18]): 8 µM (≈ 2.45 µg/mL)
- MIC95 (Pichia kudriavzevii [19]): 64 µM (≈ 19.6 µg/mL)
- MIC95 (Candida albicans [20]): 8 µM (≈ 2.45 µg/mL)
- MIC95 (Candida albicans [21]): 1 µM (≈ 0.306 µg/mL)
- MFC (Candida albicans [22]): > 64 µM
- MIC95 (Candida albicans [23]): 1 µM (≈ 0.306 µg/mL)
- MIC95 (Candida albicans [24]): 2 µM (≈ 0.613 µg/mL)
- MIC (Candida albicans [25]): 1 µM
- MIC95 (Candida albicans [26]): > 64 µM
- MIC95 (Candida albicans [27]): > 64 µM
- MFC (Candida albicans [28]): > 64 µM
- MFC (Candida albicans [29]): 8 µM (≈ 2.45 µg/mL)
- MFC (Candida albicans [30]): > 64 µM
- MFC (Candida albicans [31]): > 64 µM
- MIC (Candida albicans [32]): 1 µM
- MFC (Candida albicans [33]): 2 µM (≈ 0.613 µg/mL)
- MFC (Candida albicans [34]): 64 µM (≈ 19.6 µg/mL)
- MIC (Candida albicans [35]): 1 µM
- MIC95 (Candida parapsilosis [36]): 4 µM (≈ 1.23 µg/mL)
- MIC (Candida albicans [37]): 1 µM
- MIC (Candida albicans [38]): 2 µM
- MFC (Candida albicans [39]): > 64 µM
- MIC95 (Candida tropicalis [40]): 4 µM (≈ 1.23 µg/mL)
- MFC (Candida albicans [41]): 64 µM (≈ 19.6 µg/mL)

— ChEMBL document CHEMBL4177755, “Combating Drug-Resistant Fungi with Novel Imperfectly Amphipathic Palindromic Peptides” (J Med Chem, 2018)
